Each structure is given as a SMILES string. Active and inactive are the calls of the source. The calls are words filed in the database; no cut-off is given here.

Assay [1] deals with Rattus norvegicus. The assay can be described thus: Antiinflammatory activity against Wistar albino rat assessed as inhibition of carrageenan-induced paw edema at 20 mg/kg, po administered 30 mins prior to carrageenan challenge measured after 0.5 hrs. The assay is classed as functional. In short, it runs like this:
(§1)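 Carrageenan paw oedema in Wistar albino rats (Winter method). Compounds given orally at 20 mg/kg as a suspension in 1% carboxymethyl cellulose, 30 min before 0.1 mL of 1% w/v carrageenan injected into the plantar region of the paw. Paw volume measured by plethysmography at 30, 60, 90, 120, 150 and 180 min. Inhibition calculated relative to vehicle controls. Mean ± SEM.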

For assay [2], the system named is Rattus norvegicus. The assay can be described thus: Antiinflammatory activity against Wistar albino rat assessed as inhibition of carrageenan-induced paw edema at 20 mg/kg, po administered 30 mins prior to carrageenan challenge measured after 1 hrs. The assay is classed as functional. In short, it runs like this:
as §1

Assay [3] relates to Rattus norvegicus. The assay can be described thus: Antiinflammatory activity against Wistar albino rat assessed as inhibition of carrageenan-induced paw edema at 20 mg/kg, po administered 30 mins prior to carrageenan challenge measured after 1.5 hrs. The assay is classed as functional. In outline: as §1
The subject of assay [4] is Rattus norvegicus. The assay can be described thus: Antiinflammatory activity against Wistar albino rat assessed as inhibition of carrageenan-induced paw edema at 20 mg/kg, po administered 30 mins prior to carrageenan challenge measured after 2 hrs. The assay is classed as functional. In short, it runs like this:
as §1

Assay [5] concerns Rattus norvegicus. The assay can be described thus: Antiinflammatory activity against Wistar albino rat assessed as inhibition of carrageenan-induced paw edema at 20 mg/kg, po administered 30 mins prior to carrageenan challenge measured after 2.5 hrs. The assay is classed as functional. In outline: as §1
The subject of assay [6] is Rattus norvegicus. The assay can be described thus: Antiinflammatory activity against Wistar albino rat assessed as inhibition of carrageenan-induced paw edema at 20 mg/kg, po administered 30 mins prior to carrageenan challenge measured after 3 hrs. The assay is classed as functional. In outline: as §1
The next assay relates to Staphylococcus aureus. The assay can be described thus: Antimicrobial activity against Staphylococcus aureus at 1000 ug after 24 to 48 hrs by well diffusion method. The assay is classed as functional, organism-based. In short, it runs like this: (§2)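 Agar well diffusion against Staphylococcus aureus, Escherichia coli and Aspergillus. Compounds dissolved in DMF (10 mg in 10 mL), and the solution placed into wells cut with a borer. Plates incubated at 37 °C for 24–48 h, then inspected.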

Another assay relates to Escherichia coli. The assay can be described thus: Antimicrobial activity against Escherichia coli at 1000 ug after 24 to 48 hrs by well diffusion method. The assay is classed as functional, organism-based. In outline:
as §2

The subject of another assay is Aspergillus. The assay can be described thus: Antimicrobial activity against Aspergillus at 1000 ug after 24 to 48 hrs by well diffusion method. The assay is classed as functional, organism-based. In short, it runs like this:
as §2

Another assay deals with Mus musculus. The assay can be described thus: Analgesic activity against Swiss albino mouse assessed as increase in paw licking or jump response at 10 mg/kg, po after 1.5 hrs by hot plate method. The assay is classed as functional. In short, it runs like this: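 Hot-plate test in Swiss albino mice, 6 per group. Compounds given orally by gavage as a suspension in 1% carboxymethyl cellulose, 10 mg/kg. Animals placed on a plate held at 55 ± 1 °C, with paw licking or jumping as the end point. Reaction time recorded at 30, 60 and 90 min after dosing. Percentage increase in reaction time calculated using the maximum tolerated reaction time. Mean ± SEM.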

For the compound `CC(C)Cc1ccc(C(C)c2nnc(S)n2N)cc1` (centres undefined), the inhibition in vivo at 20 mg/kg worked out at 30% with Rattus norvegicus [1]; 32% in the assay with Rattus norvegicus [2]; 46% in the assay with Rattus norvegicus [3]; 45% in the assay with Rattus norvegicus [4]; 50% in the assay with Rattus norvegicus [5]; 56% in the assay on Rattus norvegicus [6]. The result with Staphylococcus aureus, in the assay on Escherichia coli and in the assay with Aspergillus was inactive.
On to `CC(C)Cc1ccc(C(C)c2nn(CN3CCOCC3)c(=S)n2/N=C/c2ccc([N+](=O)[O-])cc2)cc1` (centres undefined), for which the inhibition in vivo at 20 mg/kg worked out at 12% with Rattus norvegicus [1]; 52% in the assay with Rattus norvegicus [2]; 65% in the assay with Rattus norvegicus [3]; 54% in the assay on Rattus norvegicus [4]; 71% in the assay on Rattus norvegicus [5]; 73% in the assay on Rattus norvegicus [6]. Moreover, the Activity in the assay on Mus musculus is 79.6%. In addition, the outcome with Staphylococcus aureus, in the assay on Escherichia coli and in the assay on Aspergillus was inactive.
As for `CC(C)Cc1ccc(C(C)c2nnc(S)n2/N=C/c2ccc(Cl)cc2)cc1` (centres undefined), the inhibition in vivo at 20 mg/kg in the assay on Rattus norvegicus [1] worked out at 62%; with Rattus norvegicus [2] it was 49%; in the assay with Rattus norvegicus [3] it was 52%; in the assay with Rattus norvegicus [4] it was 57%; in the assay with Rattus norvegicus [5] it was 62%; in the assay with Rattus norvegicus [6], 64%. Also, the outcome in the assay on Staphylococcus aureus, in the assay with Escherichia coli and with Aspergillus was inactive.
For the compound `CC(C)Cc1ccc(C(C)c2nn(CN3CCOCC3)c(=S)n2/N=C/c2ccc(Cl)cc2)cc1` (centres undefined), the inhibition in vivo at 20 mg/kg in the assay with Rattus norvegicus [1] was 90%; in the assay with Rattus norvegicus [2] it was 42%; in the assay with Rattus norvegicus [3] it was 61%; with Rattus norvegicus [4], 61%; in the assay with Rattus norvegicus [5] it was 73%; with Rattus norvegicus [6], 74%. Further, the Activity in the assay with Mus musculus is on record as 76.49%. In addition, the result in the assay on Staphylococcus aureus, in the assay on Escherichia coli and in the assay on Aspergillus was inactive.
With `CC(C)Cc1ccc(C(C)C(=O)O)cc1` (centres undefined) [IBUPROFEN], the inhibition in vivo at 20 mg/kg in the assay with Rattus norvegicus [1] was found to be 20%; in the assay on Rattus norvegicus [2] it was 18%; with Rattus norvegicus [3] it was 25%; in the assay with Rattus norvegicus [4], 36%; in the assay on Rattus norvegicus [5], 39%; in the assay with Rattus norvegicus [6], 42%.
Regarding `CC(C)Cc1ccc(C(C)c2nnc(S)n2/N=C/c2ccc(Br)cc2)cc1` (centres undefined), the inhibition in vivo at 20 mg/kg in the assay with Rattus norvegicus [1] came out at 0%; in the assay with Rattus norvegicus [2], 16%; in the assay with Rattus norvegicus [3], 65%; with Rattus norvegicus [4] it was 60%; with Rattus norvegicus [5], 70%; in the assay on Rattus norvegicus [6] it was 72%. In addition, the result with Staphylococcus aureus, in the assay on Escherichia coli and in the assay with Aspergillus was inactive.
For `CC(C)Cc1ccc(C(C)c2nn(CN3CCN(C)CC3)c(=S)n2/N=C/c2ccc([N+](=O)[O-])cc2)cc1` (centres undefined), the inhibition in vivo at 20 mg/kg in the assay on Rattus norvegicus [1] was determined as 38%; in the assay with Rattus norvegicus [2], 70%; in the assay on Rattus norvegicus [3], 82%; with Rattus norvegicus [4], 68%; in the assay with Rattus norvegicus [5], 75%; in the assay with Rattus norvegicus [6], 74%. For the same compound, the Activity with Mus musculus is 70.75%. Moreover, the outcome in the assay on Staphylococcus aureus, in the assay on Escherichia coli and with Aspergillus was inactive.
With `O=C(O)Cc1ccccc1Nc1c(Cl)cccc1Cl` [DICLOFENAC], the inhibition in vivo at 20 mg/kg with Rattus norvegicus [1] came out at 83%; in the assay with Rattus norvegicus [2], 59%; with Rattus norvegicus [3], 70%; in the assay on Rattus norvegicus [4], 87%; with Rattus norvegicus [5] it was 69%; in the assay on Rattus norvegicus [6] it was 65%. Moreover, in the assay on Mus musculus, the Activity is recorded as 79.24%.
Take `Cc1ccc(/C=N/n2c(C(C)c3ccc(CC(C)C)cc3)nn(CN3CCOCC3)c2=S)cc1` (centres undefined): the inhibition in vivo at 20 mg/kg was found to be 0% with Rattus norvegicus [1]; 23% in the assay on Rattus norvegicus [2]; 64% in the assay with Rattus norvegicus [3]; 60% in the assay with Rattus norvegicus [4]; 67% with Rattus norvegicus [5]; 68% with Rattus norvegicus [6]. For the same compound, in the assay on Mus musculus, the Activity came out at 64.32%. Further, the result with Staphylococcus aureus, in the assay with Escherichia coli and in the assay on Aspergillus was inactive.
Turning to `CC(C)Cc1ccc(C(C)c2nn(CN(c3ccccc3)c3ccccc3)c(=S)n2/N=C/c2ccc(Br)cc2)cc1` (centres undefined), the inhibition in vivo at 20 mg/kg in the assay on Rattus norvegicus [1] turned out to be 9%; in the assay with Rattus norvegicus [2] it was 10%; in the assay on Rattus norvegicus [3], 38%; in the assay on Rattus norvegicus [4], 38%; in the assay with Rattus norvegicus [5] it was 57%; in the assay on Rattus norvegicus [6] it was 57%. Moreover, the result with Staphylococcus aureus, in the assay with Escherichia coli and with Aspergillus was inactive.

(Values after ChEMBL document CHEMBL1153766, “Regioselective reaction: synthesis and pharmacological study of Mannich bases containing ibuprofen moiety” (2009).)
